Compound activity as filed in PubChem.
INS promoter act: TRM-6 insulin promoter activation | TRM-6 cells (human fetal islet line), insulin promoter eGFP reporter, imaging; plate-scaled: unstimulated 0, stimulated control 100 | activation, % at 2 µM | hit rate 0.81% among 130,000 | AID 1296;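 active means activation at 2 µM above a set limit, confirmed on inspection of the cell images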;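 further: share of cells whose green reporter signal exceeds an intensity cutoff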
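test system = TRM-6 insulin promoter–eGFP reporter cells | benchmarks = stimulated versus unstimulated wells as plate controls | read-out basis = percent cells above green-intensity threshold, converted to percent activation versus plate controls | detection = fixed-cell fluorescence microscopy, eGFP plus Hoechst | incubation = tamoxifen pre-incubation 15 h overnight, then compound exposure 48 h at 37 °C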
Hits are given with their value; . = inactive. Many of the other results were omitted from the sample, so hits are more common in it than they were.

SMILES | INS promoter act
Cc1cc(=O)oc(C)c1C(=O)NCc1ccco1 | .
O=C(O)c1cn(Cc2ccccc2Cl)c2ccc(S(=O)(=O)N3CCOCC3)cc2c1=O | .
CCOc1ccc(-c2c(C(=O)N/N=C/c3ccc(OC)cc3)nnn2-c2nonc2N)cc1 | .
O=S(=O)(Nc1ccc(N2CCCCC2)cc1)c1ccc(F)c(F)c1 | .
COc1ccc(/C=N/Nc2nonc2N)cc1OC | .
CC1=NN(c2cccc(C(=O)O)c2)C(=O)/C1=C\C=C\c1ccco1 | 456
Fc1ccc(CNc2nc(-c3ccccc3)nc3ccccc23)cc1 | .
N#Cc1c(N)nc2c(c1-c1ccncc1)CCCC2 | .
COCC(C)n1c(SCc2cc(=O)n3cc(C)ccc3n2)nc2ccccc2c1=O (stereo unspecified) | .
O=[N+]([O-])c1ccc(COc2ccccc2/C=N/O)cc1 | 529
Cc1cccc(-n2nnc3c(=O)n(CC(=O)Nc4cc(C)on4)cnc32)c1 | .
COc1cccc(N/C=C/C(=O)c2ccc(Br)cc2)c1 | .
CN(C)CCNc1ncnc2ccccc12 | .
COC(=O)CCN(C(=O)c1ccc(OC(C)=O)cc1)c1ccccn1 | 76
CC(=O)N[C@@H](C)C(=O)OC(C)C(=O)Nc1cccc([N+](=O)[O-])c1 (stereo partly specified) | 392
Cc1cccc(OCC(O)CNC(=O)c2ccccc2C(=O)O)c1 (stereo unspecified) | .
COc1cc(/C=N\Nc2nc3ccccc3o2)cc(OC)c1OC | 469
O=S(=O)(Cc1cccc(C(F)(F)F)c1)c1ncn[nH]1 | .
Cc1c(C(=O)NNC(=S)Nc2cccc(Cl)c2)nnn1-c1ccccc1 | .
CCCCOC(=O)c1ccc(N/C(=N\S(=O)(=O)c2ccccc2)c2ccccc2)cc1 | .
Cc1c(NC(=O)c2ccccc2)c(=O)n(-c2ccccc2)n1C | .
Cc1cc(NC(=O)c2cnn3c(C(F)F)cc(-c4ccccc4)nc23)no1 | .
COC(=O)CSc1nnc(-c2ccccc2OC)n1-c1ccc(C)cc1 | .
Cc1cc2cc(C)c3nnc(SCC(=O)Nc4ccc(S(=O)(=O)N5CCCCC5)cc4)n3c2cc1C | .
CCOC(=O)C(NC(=O)Nc1ncccn1)(Oc1ccccc1)C(F)(F)F (stereo unspecified) | 190
SMILES | INS promoter act
CCN(CC)C(=O)NCc1c(C)cc(C)cc1C | .
COc1ccc(/C=C2\SC(=NCc3ccccc3)N(Cc3ccccc3)C2=O)cc1OC | .
CC(c1ccccc1)N1C(=O)c2ccc(C(=O)NCc3ccco3)cc2C1=O (stereo unspecified) | 440
N#CC1=C(N)Oc2n[nH]c(-c3cccs3)c2C1c1ccsc1 (stereo unspecified) | .
COCCn1nnnc1C(c1ccc(OC)c(OC)c1)N1CCN(c2nc3ccccc3s2)CC1 (stereo unspecified) | .
CCCNC(=O)c1ccc(CN2CCOCC2)cc1 | 294.7
CCc1ccc(NC(=S)N2CCN(c3cccc(C(F)(F)F)c3)CC2)cc1 | .
CC(Oc1ccc(Cl)cc1Cl)C(=O)NC1CCSC1=O (stereo unspecified) | .
c1ccc(C2=Nc3cccnc3C(c3ccccc3)=NN2)cc1 | .
O=C(O)C1=C(OCc2ccccc2)C(=O)NCC1 | .
CCOC(=O)c1c(C)oc2cc3c(C(=O)OCC)c(C)oc3cc12 | .
C=C(C)Cn1c(SCC(=O)O)nnc1-c1ccc(OC)cc1 | .
O=C(NCc1ccccc1)c1ccc(CN2CCOCC2)cc1 | .
CCOC(=O)N1CCC(N(CCN(C)C)C(=S)Nc2cc(C)cc(C)c2)CC1 | .
O=C(O)c1cc(/C=N\O)ccc1OCc1ccccc1 | .
CC[n+]1c(/C=C(\C)Nc2ccccc2)sc2ccccc21 | .
COc1ccc(N(C(C)=O)S(=O)(=O)c2cccs2)cc1 | 506
CN(CC(=O)N1CCCC1)S(=O)(=O)c1ccc2ccccc2c1 | .
CCOC(=O)c1ccc(NC(=O)Cn2ncc(Cl)c(Cl)c2=O)cc1 | .
COc1ccc(NC2=C(C(C)=O)C(c3ccc(OC)cc3)C(C(C)=O)C(C)(O)C2)cc1 (stereo unspecified) | 316.7
Cc1nn(-c2ccccc2)c(C)c1/C=C1\C(=O)N(C)C(=S)N1C | .
COc1cccc(N2CCN(Cc3nc4ccccc4c(=O)[nH]3)CC2)c1 | .
COc1ccc(CN2C(=O)CS(=O)CC2=O)cc1OC | .
NC(=O)CSc1nc2ccccc2n1-c1ccccc1 | .
CC(C)(CCl)C(=O)Nc1ccc(C(F)(F)F)cc1 | .
SMILES | INS promoter act
COc1ccccc1OCCSc1nnc(C)n1-c1ccccc1 | 83
CC(=O)Nc1ccc(S(=O)(=O)n2cnc3ccccc32)cc1 | .
CCNC(=O)NC(=O)C(C)OC(=O)C1CCN(S(=O)(=O)c2ccccc2C(=O)OC)CC1 (stereo unspecified) | .
COCCCNC(=S)NNC(=O)C1CC1c1ccc(C(C)(C)C)cc1 (stereo unspecified) | 789
OC(CN1CCN(c2ccccn2)CC1)Cn1c2ccccc2c2ccccc21 (stereo unspecified) | .
CCC(=O)Nc1ccc(Cl)c(NC(=O)c2ccc(Br)o2)c1 | .
CCCCNC(=S)NNC(=O)C12CC3CC(CC(C3)C1)C2 | 86.2
O=C(N/C(=C\c1ccc([N+](=O)[O-])cc1)C(=O)N1CCCCC1)c1ccccc1Br | .
O=S(=O)(NCC1NCCc2ccccc21)c1ccccc1 (stereo unspecified) | .
Cc1ccc2cc(CN(Cc3ccco3)C(=S)NCC3CCCO3)c(=O)[nH]c2c1C (stereo unspecified) | .
CSc1ccc(CN(C)CC(=O)Nc2c(F)cccc2F)cc1 | .
Cc1nc2ccccc2c(=O)n1CC(=O)N1CCOCC1 | .
COc1ccc(OC)c2c1nc1n2CCS1 | .
CCN(CC)c1ccc(/C=C(/C#N)c2nc3ccc(C)cc3[nH]2)c(OC(C)C)c1 | 245
CC(C)CN(CC(C)C)C(=O)Nc1ccccc1F | .
COc1ccccc1CNC(=O)c1ccc(OC(C)C)cc1 | .
COc1ccc(N2CCN(C(=O)Cc3ccc(-n4c(=O)[nH]c5ccccc5c4=O)cc3)CC2)cc1 | .
COC(=O)C1CCN(C(=O)CCCOc2ccccc2)CC1 | .
CCOC(=O)NC(=S)Nc1c(C)n(C)n(-c2ccccc2)c1=O | .
Clc1ccccc1Nc1nc(-c2cccnc2)cs1 | 358.3
CCOC(=O)C1=C(CSc2nc(C)cc(C)c2C#N)OC(N)=C(C#N)C1c1ccccc1 (stereo unspecified) | .
Cn1cnnc1SCC(=O)Nc1ccc2nc(SCc3ccccc3F)sc2c1 | .
Cc1nnc2c(Oc3ccccc3)nc3ccccc3n12 | 131
Cc1onc(C(=O)NC(C)c2ccccc2)c1[N+](=O)[O-] (stereo unspecified) | .
Cc1ccc(C(=O)Nc2cccc(C(=O)NCc3ccco3)c2)cc1 | .
SMILES | INS promoter act
CCOC(=O)N1CCC(NC(=O)c2cn(-c3ccc(OC)cc3)c(=O)c3ccccc23)CC1 | .
COc1ccc(/C=C/C(=O)NCCSCc2ccco2)cc1 | .
O=C(NCc1ccco1)C1CN(S(=O)(=O)c2ccccc2)CCN1S(=O)(=O)c1ccccc1 (stereo unspecified) | .
O=S(NC1CCCCC1)C12CC3CC(CC(C3)C1)C2 (stereo unspecified) | .
Cn1c(CCc2ccccc2)nnc1SCC(=O)N1CCOCC1 | .
Cc1cccc(-n2c(CCc3ccccc3)nnc2SCC(=O)c2ccccc2)c1 | .
COc1ccc(C(=O)N2CCc3ccccc32)cc1 | .
